Measurements from ChEMBL document CHEMBL1152370, “N-(4-Fluorobenzyl)-3-hydroxy-9,9-dimethyl-4-oxo-6,7,8,9-tetrahydro-4H-pyrazino[1,2-a]pyrimidine-2-carboxamides a novel class of potent HIV-1 integrase inhibitors” (Bioorg Med Chem Lett, 2009).

Columns and labels:
[1] = target: Human immunodeficiency virus type 1 integrase (Human immunodeficiency virus 1, UniProt Q7ZJM1); assay: Inhibition of HIV1 recombinant integrase strand transfer activity treated after enzyme assembly and washing
[2] = system: Human immunodeficiency virus 1; assay: Antiviral activity against HIV1 3B infected in human MT4 cells assessed as inhibition of viral spread in presence of 10% heat inactivated fetal bovine serum; format: functional; conditions: Human immunodeficiency virus 1, 3B, read-out: CIC95
How it was run: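 Spread assay of HIV-1 IIIB infection in MT-4 human T-lymphoid cell culture with 10% heat-inactivated fetal bovine serum. The value is the 95% inhibitory concentration (CIC95) for blocking the spread of infection. SD was always ±10% of the value.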

[3] = system: Human immunodeficiency virus 1; assay: Antiviral activity against HIV1 3B infected in human MT4 cells assessed as inhibition of viral spread in presence of 50% normal human serum; format: functional; conditions: Human immunodeficiency virus 1, 3B, read-out: CIC95
How it was run: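 Spread assay of HIV-1 IIIB infection in MT-4 human T-lymphoid cell culture with 50% normal human serum. The value is the CIC95, the 95% inhibitory concentration for blocking the spread of infection. SD was always ±10% of the value.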

[4] = Plasma clearance in rat; format: ADME, organism-based
[5] = Bioavailability in rat; format: ADME, organism-based; conditions: in vivo

Sequence of Human immunodeficiency virus type 1 integrase (Q7ZJM1 whole entry): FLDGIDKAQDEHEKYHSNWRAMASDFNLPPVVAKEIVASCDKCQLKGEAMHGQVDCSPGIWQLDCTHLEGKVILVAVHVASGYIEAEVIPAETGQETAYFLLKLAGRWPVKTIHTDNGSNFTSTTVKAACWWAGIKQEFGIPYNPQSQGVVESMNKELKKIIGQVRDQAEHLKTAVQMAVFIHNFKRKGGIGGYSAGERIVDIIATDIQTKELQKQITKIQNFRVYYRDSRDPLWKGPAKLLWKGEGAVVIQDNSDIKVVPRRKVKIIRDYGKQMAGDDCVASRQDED

| Compound | IC50 [1] [nM] | clearance [4] [mL/min/kg] | bioavailability [5] [%] | IC95 [2] [nM] | IC95 [3] [nM] |
| --- | --- | --- | --- | --- | --- |
| Cc1nnc(C(=O)NC(C)(C)c2nc(C(=O)NCc3ccc(F)cc3)c(O)c(=O)n2C)o1 [RALTEGRAVIR POTASSIUM] |  |  |  | 19 | 31 |
| CN(C)S(=O)(=O)N1CCn2c(nc(C(=O)NCc3ccc(F)cc3)c(O)c2=O)C1(C)C | 8 |  |  | 1000 |  |
| CN(C)C(=O)C(=O)N1CCn2c(nc(C(=O)NCc3ccc(F)cc3)c(O)c2=O)C1(C)C | 6 |  |  | 1000 |  |
| CC(=O)N1CCn2c(nc(C(=O)NCc3ccc(F)cc3)c(O)c2=O)C1(C)C | 5 |  |  | 1000 |  |
| CC1(C)c2nc(C(=O)NCc3ccc(F)cc3)c(O)c(=O)n2CCN1Cc1ccccc1 | 5 |  |  | 125 | 250 |
| CN1Cn2c(nc(C(=O)NCc3ccc(F)cc3)c(O)c2=O)C1(C)C | 30 |  |  | 500 | 1000 |
| CC1(C)NCCn2c1nc(C(=O)NCc1ccc(F)cc1)c(O)c2=O | 16 |  |  | 125 | 166 |
| CN1CCN(C(=O)CN2CCn3c(nc(C(=O)NCc4ccc(F)cc4)c(O)c3=O)C2(C)C)CC1 | 21 |  |  | 62 | 125 |
| CC1(C)NS(=O)(=O)Cn2c1nc(C(=O)NCc1ccc(F)cc1)c(O)c2=O | 7 |  |  | 5000 | > 10000 |
| CC1(C)c2nc(C(=O)NCc3ccc(F)cc3)c(O)c(=O)n2CCN1S(C)(=O)=O | 10 |  |  | 1000 |  |
| CC1(C)NC(=O)n2c1nc(C(=O)NCc1ccc(F)cc1)c(O)c2=O | 32 |  |  | > 1000 | > 1000 |
| CC1(C)c2nc(C(=O)NCc3ccc(F)cc3)c(O)c(=O)n2CCN1CCN1CCOCC1 | 3 |  |  | 500 | 1000 |
| CCNC(=O)N1CCn2c(nc(C(=O)NCc3ccc(F)cc3)c(O)c2=O)C1(C)C | 15 |  |  | 500 |  |
| CCN(CC)CCN1CCn2c(nc(C(=O)NCc3ccc(F)cc3)c(O)c2=O)C1(C)C | 76 |  |  | 625 | 625 |
| CC1(C)c2nc(C(=O)NCc3ccc(F)cc3)c(O)c(=O)n2CCN1CC(=O)N1CCCC1 | 7 |  |  | 31 | 250 |
| CN(C)C(=O)CN1CCn2c(nc(C(=O)NCc3ccc(F)cc3)c(O)c2=O)C1(C)C | 8 |  |  | 62 | 125 |
| CC1(C)c2nc(C(=O)NCc3ccc(F)cc3)c(O)c(=O)n2CCN1CC(=O)N1CCOCC1 | 7 |  |  | 62 | 250 |
| CC1(C)NC(=O)Cn2c1nc(C(=O)NCc1ccc(F)cc1)c(O)c2=O | 5 |  |  | > 1000 | > 1000 |
| CN(C)[C@@H]1CCCn2c1nc(C(=O)NCc1ccc(F)cc1)c(O)c2=O | 69 |  |  |  |  |
| CC1(C)NCCCn2c1nc(C(=O)NCc1ccc(F)cc1)c(O)c2=O | 20 |  |  | 500 | 250 |
| CNC(=O)CN1CCn2c(nc(C(=O)NCc3ccc(F)cc3)c(O)c2=O)C1(C)C | 21 |  |  | 62 | 125 |
| CC1(C)c2nc(C(=O)NCc3ccc(F)cc3)c(O)c(=O)n2CCN1CCc1ccccn1 | 12 |  |  | 250 | 1000 |

Now from value to compound, other results behind:

| IC50 [1] [nM] | clearance [4] [mL/min/kg] | bioavailability [5] [%] | Compound | IC95 [2] [nM] | IC95 [3] [nM] |
| --- | --- | --- | --- | --- | --- |
| 13 |  |  | Cc1noc(CN2CCn3c(nc(C(=O)NCc4ccc(F)cc4)c(O)c3=O)C2(C)C)n1 | 15 | 62 |
| 62 |  |  | Cc1cc(CN2CCn3c(nc(C(=O)NCc4ccc(F)cc4)c(O)c3=O)C2(C)C)on1 | 31 | 125 |
| 6 |  |  | CC1(C)c2nc(C(=O)NCc3ccc(F)cc3)c(O)c(=O)n2CCN1Cc1cnccn1 | 31 | 125 |
| 62 |  |  | CN(C)CCN1CCn2c(nc(C(=O)NCc3ccc(F)cc3)c(O)c2=O)C1(C)C | 1250 | 1250 |
| 6 | 10 | 57 | CN1CCn2c(nc(C(=O)NCc3ccc(F)cc3)c(O)c2=O)C1(C)C | 125 | 250 |
| 21 |  |  | CC1(C)c2nc(C(=O)NCc3ccc(F)cc3)c(O)c(=O)n2CCN1Cc1nnco1 | 15 | 62 |
| 6 |  |  | Cn1nncc1CN1CCn2c(nc(C(=O)NCc3ccc(F)cc3)c(O)c2=O)C1(C)C | 15 | 125 |
| 3 |  |  | CC1(C)c2nc(C(=O)NCc3ccc(F)cc3)c(O)c(=O)n2CCN1Cc1cocn1 | 31 | 93 |
| 5 |  |  | CC1(C)c2nc(C(=O)NCc3ccc(F)cc3)c(O)c(=O)n2CCN1CC(N)=O | 125 | 250 |
| 2 |  |  | CC1(C)c2nc(C(=O)NCc3ccc(F)cc3)c(O)c(=O)n2CCN1Cc1nnn[nH]1 | 500 | 1000 |
| 6 |  |  | CC1(C)c2nc(C(=O)NCc3ccc(F)cc3)c(O)c(=O)n2CCN1Cc1cnn[nH]1 | 31 | 125 |
| 5 |  |  | CC1(C)c2nc(C(=O)NCc3ccc(F)cc3)c(O)c(=O)n2CCN1Cc1ccn[nH]1 | 62 | 250 |
| 25 |  |  | Cn1cnc(CN2CCn3c(nc(C(=O)NCc4ccc(F)cc4)c(O)c3=O)C2(C)C)n1 | 31 | 62 |
| 7 |  |  | Cn1nccc1CN1CCn2c(nc(C(=O)NCc3ccc(F)cc3)c(O)c2=O)C1(C)C | 31 | 125 |
| 5 |  |  | Cc1nnc(CN2CCn3c(nc(C(=O)NCc4ccc(F)cc4)c(O)c3=O)C2(C)C)o1 | 7 | 62 |
| 9 |  |  | CC1(C)c2nc(C(=O)NCc3ccc(F)cc3)c(O)c(=O)n2CCN1Cc1ccccn1 | 31 | 125 |
| 9 |  |  | CC1(C)c2nc(C(=O)NCc3ccc(F)cc3)c(O)c(=O)n2CCN1Cc1cscn1 | 15 | 125 |
| 5 |  |  | Cn1nnnc1CN1CCn2c(nc(C(=O)NCc3ccc(F)cc3)c(O)c2=O)C1(C)C | 15 | 62 |
| 9 |  |  | Cn1ccc(CN2CCn3c(nc(C(=O)NCc4ccc(F)cc4)c(O)c3=O)C2(C)C)n1 | 31 | 125 |
| 8 |  |  | CC1(C)c2nc(C(=O)NCc3ccc(F)cc3)c(O)c(=O)n2CCN1CC(=O)O | 500 | 1000 |
| 8 |  |  | Cc1cnc(CN2CCn3c(nc(C(=O)NCc4ccc(F)cc4)c(O)c3=O)C2(C)C)o1 | 15 | 62 |
| 4 |  |  | CC1(C)c2nc(C(=O)NCc3ccc(F)cc3)c(O)c(=O)n2CCN1Cc1cnco1 | 31 | 125 |
| 7 |  |  | CC1(C)c2nc(C(=O)NCc3ccc(F)cc3)c(O)c(=O)n2CCN1Cc1cn[nH]c1 | 62 | 1000 |
| 2 |  |  | Cn1cc(CN2CCn3c(nc(C(=O)NCc4ccc(F)cc4)c(O)c3=O)C2(C)C)nn1 | 31 | 62 |
| 6 |  |  | Cc1nc(CN2CCn3c(nc(C(=O)NCc4ccc(F)cc4)c(O)c3=O)C2(C)C)no1 | 15 | 62 |
| 6 |  |  | Cn1nnc(CN2CCn3c(nc(C(=O)NCc4ccc(F)cc4)c(O)c3=O)C2(C)C)n1 | 7 | 31 |
